Source: PubChem BioAssay (several laboratories)
A selection: hits, their analogues and other compounds. The true share with any hit is near 3.9%.
HSF1 inhib: HSF1 inhibitors in luciferase reporter cells, primary screen, cell-based, NIH3T3, luminescence. NIH3T3-HGL HSE-luciferase, MG132-induced, luminescence 8 h; hits give low values. activity change, negative = inhibition, % at 7.5 µM (by protocol). hit rate 0.77% among 300,000. AID 2098, 2009;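 active = more than half of replicate wells show activity change below -50%, luminescence cut by over half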;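 note: luciferase reports HSF-1 transcriptional activity via heat shock element; 0% = median of DMSO wells and -100% = zero luminescence signal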
HCV NS3 hel inh: inhibitors of HCV NS3 helicase, primary screen, biochemical, Cy5 molecular beacon fluorescence; AID 1800, 2009; inhibition, % at 10.9 µM; hit rate 0.56% among 290,000; NS3 helicase DNA unwinding;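 active = inhibition above the mean of all tested compounds plus 3 SD, set per campaign, cut at about 35% in these data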;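 note: 0% = DMSO wells and 100% = thioflavine S control wells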
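Control set: DMSO versus 110 µM thioflavine S; Material: NS3 helicase fragment of HCV; Measured by: Cy5 fluorescence at 0 and 60 min, beacon hairpin quenching; Read-out basis: percent inhibition from t60/t0 fluorescence ratio; Times: reaction time 60 min, 25 °C; Repeats: single replicate; Compound dosing: single dose, 10.9 µM nominal final, DMSO 0.8% final.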
DNA FID counter: compounds displacing fluorescent DNA intercalator, primary screen, artefact control for HCV NS3 helicase inhibitor project, biochemical, FID fluorescence; inhibition, % at 7.9 µM; hit rate 0.17% among 290,000; DNA fluorescent intercalator displacement; in the data active = inhibition above about 37%;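 note: 0% = vehicle and 100% = reference compound; higher means more ethidium bromide displaced from hairpin DNA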
HSP90 refold inh: HSP90 inhibitors, primary screen, cell lysate, luminescence; Rabbit reticulocyte lysate, luciferase refolding luminescence, 3 h; inhibition, % at 5.6 µM; hit rate 0.91% among 290,000;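 active = inhibition above the screen-wide mean plus 3 SD, computed separately per campaign, cut at about 16% in these data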;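 note: 0% = DMSO wells and 100% = 60 µM geldanamycin wells; inhibitors lower the luminescence because luciferase stays unfolded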
HSF1 activator: HSF-1 activators, primary screen, NIH3T3-HGL cells, MG132 stress, luminescence, single point | NIH3T3-HGL HSF-1 luciferase reporter, 8 h; 100% = twice DMSO control signal | activation, % at 9 µM | hit rate 1.7% among 300,000 | AID 504408, 2011;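 active = mean replicate activation of at least 50% with a set share of replicates each reaching 50%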;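 note: 0% = median of the neutral control wells and 100% = twice that signal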
HCV core dimer: inhibitors of HCV core protein dimerization, primary screen, biochemical, TR-FRET, high-throughput. TR-FRET GST/Flag-core106 dimerization, 1536-well. inhibition, % at 5 µM. hit rate 0.33% among 300,000;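 active = inhibition above the mean of all tested compounds plus 3 SD, set per screening campaign, cut at about 45% in these data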
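Material: GST/Flag-tagged HCV core106 proteins. Incubation: 4 h, 22.5 °C incubation. Read-out basis: inhibition (%) from 671 over 617 nm ratio. Measured by: TR-FRET, excitation 340 nm, emission 617 and 671 nm.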
Starred values were filed as active, the others as inactive; nt = not tested or not shown.

SMILES	HSF1 inhib	HCV NS3 hel inh	DNA FID counter	HSP90 refold inh	HSF1 activator	HCV core dimer
O=C1COc2cc(S(=O)(=O)CCC(=O)N3CCCCC3)c(Cl)cc2N1	2.8	-2.5	-5.9	-3.1	0.8	-9.3
COc1ccc(CCNC(=O)c2cc(C(=O)c3cc(C)ccc3O)cn(CCc3ccc(OC)cc3)c2=O)cc1	-3.6	-22.8	-2.1	0.2	-8.5	13.7
Cn1c(NC(=O)CCC2CCCCC2)cc(=O)n(C)c1=O	35.6	5.6	-15.7	-1.9	55.0*	0.7
COc1cccc(/C=N\NC(C)=O)c1OC/C=C/c1ccccc1	4.0	-0.2	-42.1	-3.8	4.5	nt
N#Cc1ccccc1NC(=O)C1SC(=Nc2ccccc2)C(C(=O)Nc2ccc(Cl)cc2)=C1N (centres undefined)	1.3	-3.3	1.2	1.8	6.6	11.1
C/C=C\C=C\C(=O)Nc1cccc(C2=NOC3(C2)C[C@H](C(N)=O)N(C(=O)c2ccccc2C(=O)c2ccccc2)C3)c1 (some centres undefined)	-6.3	nt	nt	nt	-3.0	49.6*
O=C(Nc1cccc(NC(=O)c2ccc(Cl)cc2)n1)c1ccc(Cl)cc1	-4.6	0.6	-3.6	-1.2	-8.0	5.8
CCC(CC)C(=O)Nc1cccc(S(=O)(=O)c2cccc(NC(=O)C(CC)CC)c2)c1	6.5	-5.7	-1.0	-1.3	24.7	-0.2
Cc1cccc(CS(=O)(=O)c2ncc(Cl)c(C(=O)NCc3ccc4c(c3)OCO4)n2)c1	268.4	-0.4	-30.1	0.8	317.2*	0.5
O=C(Cc1coc2ccc3ccccc3c12)NC1CCCc2ccccc21 (centres undefined)	34.6	-11.9	-17.4	0.9	64.9*	5.6
CC(C)C[C@H](NC(=O)Nc1ccc2c(c1)OCCO2)C(=O)O	-3.8	9.7	-3.8	-1.5	-13.4	-3.0
O=C(O)CSc1cc(C(=O)c2ccccc2O)cn2c(=O)c3c(-c4ccccc4)csc3nc12	-4.8	3.8	9.3	1.5	2.7	54.5*
Cc1ncc(CO)c2c1Oc1nc(-c3ccccc3F)nc(SCC(=O)N(C)c3ccccc3)c1C2	-17.7	4.2	-60.8	-3.6	-3.0	53.1*
CC(=O)Nc1ccc(S(=O)(=O)NCc2ccc(C(=O)NCc3ccc(Cl)cc3)cc2)cc1	-1.2	-2.0	-5.7	4.8	-5.9	-3.6
COCc1cc(C)nc(OCC(=O)N/N=C\c2cc(C)n(-c3cccc(C(F)(F)F)c3)c2C)c1C#N	-0.7	7.1	-20.1	-1.0	24.0	9.2
Cc1ccc(C(=O)Nc2cnc3ccccc3c2)cc1	-67.4*	4.7	-2.8	87.3*	-73.2	-1.9
CCOc1cc(CNCc2ccccc2)ccc1OCc1ccc(Cl)cc1	-5.6	-75.6	45.8*	7.7	30.4	2.5
NCCCCCc1nnc(SC/C=C/c2ccccc2)o1	57.2	-38.8	13.9	-0.9	97.2*	-2.0
CCc1cc(C(c2ccc(F)cc2)N2CCOCC2)c(NC(=O)c2ccccc2)s1 (centres undefined)	34.8	-11.1	-2.8	1.9	63.1*	5.2
COc1ccccc1N1CCN(C(=S)Nc2ccc(F)cc2)CC1	-72.5*	3.7	-16.6	13.2	-75.4	1.9
COc1cc(CNc2ccc3[nH]c(=O)[nH]c3c2)ccc1OCc1ccc(Cl)cc1	58.3	-14.4	-0.2	-7.2	82.7*	-16.7
Clc1ccc(CNc2ccccn2)cc1	11.1	-5.4	28.5	-1.2	4.9	-2.0
COc1cc(NS(=O)(=O)c2ccc(NC(=S)NC(=O)/C=C/c3ccc(OC)c(OC)c3)cc2)ncn1	-55.0*	11.2	-4.7	0.0	-65.1	19.3
c1ccc(C2Nc3cccc4cccc(c34)N2)cc1	-5.5	14.8	-1.3	3.5	1.9	3.0
CCOc1ccc(NC(=O)CC2C(=O)N(c3cccc(OC)c3)C(=O)N2CCOC)cc1 (centres undefined)	-0.6	1.5	-12.2	-3.7	-2.8	-4.3
SMILES	HSF1 inhib	HCV NS3 hel inh	DNA FID counter	HSP90 refold inh	HSF1 activator	HCV core dimer
COc1ccc(Cn2c(O)c(C=Nc3ccc(O)cc3)c3ccccc3c2=O)cc1	3.5	-1.6	-3.1	-3.6	25.5	6.7
CN(C)c1ccc(NS(=O)(=O)c2ccc(-c3csnn3)cc2)cc1	-35.1	5.7	1.6	-1.7	-32.6	-0.8
N#C/C(=C\C=C\c1ccccc1[N+](=O)[O-])C(=O)NCc1ccccc1	56.1	5.4	-10.4	4.6	94.2*	11.8
CCCC12CN3CC(C)(CN(C1)C3c1ccc3c(c1)OCO3)C2=O (centres undefined)	31.4	13.8	-6.0	-1.4	66.1*	-4.1
CC(C)(C)c1ccc(COC(=O)Nc2ccc(F)cc2)cc1	-6.3	-3.1	-6.0	-0.6	5.4	14.2
Cc1cccc(NC(=O)CN2C(=O)N/C(=C/c3cc(C)n(C(C)C)c3C)C2=O)c1	-57.3*	6.3	-14.1	4.6	-66.3	3.8
c1ccc2c(-c3nc(-c4ccncc4)no3)cccc2c1	36.2	-1.4	2.6	-1.3	78.1*	-3.4
COc1ccc(CNc2nc3ccccc3n2CCN2CCCCC2)c(OC)c1	31.1	-27.3	13.1	1.5	73.5*	-3.8
Cc1ccc(NC(=O)c2cccc(NC(=O)/C=C/c3ccco3)c2)cc1C	39.8	17.0	-11.2	1.0	72.5*	19.2
Cc1ccc(SCc2ccc(C(=O)NCc3ccncc3)cc2)cc1	-9.4	-34.0	-11.2	-3.1	8.0	-1.5
O=c1cc(NCCc2ccccc2)c2ccccc2o1	22.7	-5.0	0.8	-2.9	57.4*	2.6
O=C(N/N=C/c1ccc([N+](=O)[O-])o1)C1CCCC1	19.1	33.6	-13.7	4.4	23.7	4.5
Cc1cc(-c2nnc(CCC(=O)NC(C)c3cccc4ccccc34)o2)no1 (centres undefined)	-0.1	3.7	-6.7	-0.9	6.2	-1.1
Cc1nc(C)c(C(=O)C2=C(O)C(=O)N(CCCn3ccnc3)C2c2ccc(Cl)cc2)s1 (centres undefined)	16.5	2.2	-17.2	-0.5	30.3	0.1
Cc1cccc(NC(=S)N2CCC(C(N)=O)(N3CCCCC3)CC2)c1C	0.1	2.0	11.1	-7.0	-2.6	7.1
COc1ccc(/C=N/Nc2nncn2N)cc1Br	47.2	15.4	3.0	0.0	77.9*	-3.9
Cc1ccc(Nc2c(N)c(=O)oc3ccccc23)cc1	97.5	-1.2	-2.1	1.0	161.2*	-8.2
FC(F)(F)Oc1ccc(Nc2nc3ccccc3o2)cc1	44.7	-3.6	1.6	7.0	77.7*	6.2
N#CCCN(Cc1ccccc1)C(=O)Nc1ccccc1	4.8	-6.3	-3.7	1.4	13.8	2.1
CC(=O)/C(=N/Nc1ccccc1)Sc1nnc(CCc2ccccc2)n1-c1ccccc1	1.4	2.6	-11.7	3.0	13.1	11.9
CN1CCN(c2ccc(NC(=O)c3ccc(-c4ccc(Cl)cc4)o3)cc2)CC1	-10.5	-88.9	37.8*	4.7	3.6	-25.6
CCOC(=O)c1c(NC(=O)CN2C(=O)c3ccccc3C2=O)sc(Cc2ccc3c(c2)OCO3)c1C	-4.9	1.1	0.8	-7.2	-17.9	-8.0
